Calls of active or inactive are those of the source. No cut-off for these calls is given here.
Legend:
A549 = experiment: Antiproliferative activity against human A549 cells assessed as reduction in cell viability incubated for 72 hrs by MTT assay; assay type: functional, cell-based; conditions: A549, 72 h
Method in brief: (§1)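 Cells (ATCC) grown in DMEM with 10 FBS, penicillin/streptomycin, 2 mM glutamine, 37 °C, 5 CO2. 5000 cells/well seeded; after 24 h, freshly prepared dilutions at five concentrations (0.01–100 μM) added for 72 h. MTT read-out; absorbance converted to percentage growth by NIH formulas. Two experiments in quadruplicate; IC50 by linear regression.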

Human adenovirus 2 = experiment: Antiviral activity against Human adenovirus 2 infected in human HELF cells assessed as reduction in virus-induced cytopathogenicity incubated for 7 days by microscopic analysis; assay type: functional, organism-based
Reovirus sp. = experiment: Antiviral activity against Reovirus infected in vero cells assessed as reduction in virus-induced cytopathogenicity incubated for 7 days by microscopic analysis; assay type: functional, organism-based
Influenza B virus [1] = experiment: Antiviral activity against Influenza B virus (B/Ned/537/05) infected in dog MDCK cells assessed as reduction in virus-induced cytopathogenicity incubated for 7 days by MTS assay; assay type: functional, organism-based; conditions: for EC50: 168 h
Human alphaherpesvirus 2 = experiment: Antiviral activity against Herpes simplex virus 2 G infected in human HELF cells assessed as reduction in virus-induced cytopathogenicity incubated for 7 days by microscopic analysis; assay type: functional, organism-based
Human alphaherpesvirus 1 [2] = experiment: Antiviral activity against Herpes simplex virus 1 KOS infected in human HELF cells assessed as reduction in virus-induced cytopathogenicity incubated for 7 days by microscopic analysis; assay type: functional, organism-based; conditions: strain KOS
Human coronavirus 229E = experiment: Antiviral activity against Human coronavirus 229E infected in human HELF cells assessed as reduction in virus-induced cytopathogenicity incubated for 7 days by microscopic analysis; assay type: functional, organism-based
Human alphaherpesvirus 3 [3] = experiment: Antiviral activity against thymidine kinase deficient Varicella zoster virus infected in human HELF cells assessed as reduction in virus-induced cytopathogenicity incubated for 7 days by Giemsa staining based microscopic analysis; assay type: functional, organism-based; conditions: Human alphaherpesvirus 3, HELF, 168 h
CFPAC-1 = experiment: Antiproliferative activity against human CFPAC-1 cells assessed as reduction in cell viability incubated for 72 hrs by MTT assay; assay type: functional, cell-based; method in brief: as §1
Human alphaherpesvirus 1 [4] = experiment: Antiviral activity against Herpes simplex virus 1 TK-KOS-ACV infected in human HELF cells assessed as reduction in virus-induced cytopathogenicity incubated for 7 days by microscopic analysis; assay type: functional, organism-based
Cytomegalovirus [5] = experiment: Antiviral activity against Cytomegalovirus AD169 infected in human HELF cells assessed as reduction in virus-induced cytopathogenicity incubated for 7 days by Giemsa staining based microscopic analysis; assay type: functional, organism-based; conditions: Human betaherpesvirus 5, AD169, HELF, 168 h
Method in brief: (§2)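 Confluent HEL fibroblasts infected with CMV (Davis or AD-169) at 100 PFU/well for 2 h. Residual virus removed, then medium with graded compound concentrations added (duplicate). Incubated 7 days at 37 °C. Cytopathogenicity scored microscopically after ethanol fixation and Giemsa staining. EC50 read from plots of % cytopathogenicity versus concentration.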

Coxsackievirus B4 = experiment: Antiviral activity against Human coxsackievirus B4 infected in vero cells assessed as reduction in virus-induced cytopathogenicity incubated for 7 days by microscopic analysis; assay type: functional, organism-based
Influenza A virus H3N2 [6] = experiment: Antiviral activity against Influenza A virus (A/HK/7/87(H3N2)) infected in dog MDCK cells assessed as reduction in virus-induced cytopathogenicity incubated for 7 days by MTS assay; assay type: functional, organism-based; conditions: A/Hong Kong/7/1987(H3N2); for EC50: 168 h
Sindbis virus = experiment: Antiviral activity against Sindbis virus infected in vero cells assessed as reduction in virus-induced cytopathogenicity incubated for 7 days by microscopic analysis; assay type: functional, organism-based
HeLa = experiment: Antiproliferative activity against human HeLa cells assessed as reduction in cell viability incubated for 72 hrs by MTT assay; assay type: functional, cell-based; method in brief: as §1
HCT-116 = experiment: Antiproliferative activity against human HCT116cells assessed as reduction in cell viability incubated for 72 hrs by MTT assay; assay type: functional, cell-based; conditions: HCT-116, 72 h; method in brief: as §1
Cytomegalovirus [7] = experiment: Antiviral activity against Cytomegalovirus Davis infected in human HELF cells assessed as reduction in virus-induced cytopathogenicity incubated for 7 days by Giemsa staining based microscopic analysis; assay type: functional, organism-based; conditions: Human betaherpesvirus 5, Davis, 168 h; method in brief: as §2
SW-620 = experiment: Antiproliferative activity against human SW620 cells assessed as reduction in cell viability incubated for 72 hrs by MTT assay; assay type: functional, cell-based; conditions: SW-620, 72 h; method in brief: as §1
Influenza A virus [8] = experiment: Antiviral activity against Influenza A virus (A/Ned/378/05(H1N1)) infected in dog MDCK cells assessed as reduction in virus-induced cytopathogenicity incubated for 7 days by microscopic analysis; assay type: functional, organism-based
HepG2 = experiment: Antiproliferative activity against human HepG2 cells assessed as reduction in cell viability incubated for 72 hrs by MTT assay; assay type: functional, cell-based; conditions: HepG2, 72 h; method in brief: as §1
Influenza A virus [9] = experiment: Antiviral activity against Influenza A virus (A/Ned/378/05(H1N1)) infected in dog MDCK cells assessed as reduction in virus-induced cytopathogenicity incubated for 7 days by MTS assay; assay type: functional, organism-based
MCF7 = experiment: Antiproliferative activity against human MCF7 cells assessed as reduction in cell viability incubated for 72 hrs by MTT assay; assay type: functional, cell-based; conditions: MCF7, 72 h; method in brief: as §1
Influenza B virus [10] = experiment: Antiviral activity against Influenza B virus (B/Ned/537/05) infected in dog MDCK cells assessed as reduction in virus-induced cytopathogenicity incubated for 7 days by microscopic analysis; assay type: functional, organism-based; conditions: for EC50: 168 h
[11] = Cytotoxicity against human HELF cells assessed as reduction in cell viability incubated for 3 days by coulter counter method; assay type: cell-based; conditions: 72 h
Method in brief: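 HEL cells seeded at 5 x 10^3/well and allowed to proliferate 24 h, then exposed to graded compound concentrations for 3 days at 37 °C. Cell number counted with a Coulter counter.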

[12] = Cytotoxicity against human HELF cells assessed as minimum cytotoxic concentration by observing alteration in cell morphology incubated for 3 days by microscopic analysis; assay type: cell-based; conditions: HELF cells
Method in brief: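 Read-out is the minimum cytotoxic concentration (MCC): the lowest compound concentration giving a microscopically detectable change in cell morphology. Measured on confluent human embryonic lung (HEL) fibroblast cultures exposed to a range of compound concentrations.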

HFF = experiment: Cytotoxicity against human HFF cells assessed as reduction in cell viability incubated for 72 hrs by MTT assay; assay type: cell-based; method in brief: as §1
Influenza A virus H3N2 [13] = experiment: Antiviral activity against Influenza A virus (A/HK/7/87(H3N2)) infected in dog MDCK cells assessed as reduction in virus-induced cytopathogenicity incubated for 7 days by microscopic analysis; assay type: functional, organism-based; conditions: A/Hong Kong/7/1987(H3N2); for EC50: 168 h
Human alphaherpesvirus 3 [14] = experiment: Antiviral activity against thymidine kinase positive Varicella zoster virus infected in human HELF cells assessed as reduction in virus-induced cytopathogenicity incubated for 7 days by Giemsa staining based microscopic analysis; assay type: functional, organism-based; conditions: Human alphaherpesvirus 3, HELF, 168 h
[15] = Cytotoxicity against dog MDCK cells assessed as minimum cytotoxic concentration by observing alteration in cell morphology incubated for 3 days by microscopic analysis; assay type: cell-based, Canis lupus familiaris
MDCK = experiment: Cytotoxicity against dog MDCK cells assessed as reduction in cell viability incubated for 3 days by coulter counter method; assay type: cell-based, Canis lupus familiaris; conditions: mdck, 72 h
[16] = Homo sapiens, CFPAC-1, 72 h, read-out: IC50
[17] = Influenza A virus, A/Ned/378/05(H1N1), MDCK, 168 h

| Structure (SMILES) | IC50 (A549) [µM] | Activity (Human adenovirus 2) | Activity (Reovirus sp.) | Activity (Influenza B virus [1]) | Activity (Human alphaherpesvirus 2) | Activity (Human alphaherpesvirus 1 [2]) | Activity (Human coronavirus 229E) | EC50 (Human alphaherpesvirus 3 [3]) [µM] | Activity (Human alphaherpesvirus 1 [4]) | EC50 (Cytomegalovirus [5]) [µM] | Activity (Coxsackievirus B4) | Activity (Influenza A virus H3N2 [6]) | Activity (Sindbis virus) | IC50 (HeLa) [µM] | IC50 (HCT-116) [µM] | EC50 (Cytomegalovirus [7]) [µM] | IC50 (SW-620) [µM] | Activity (Influenza A virus [8]) | IC50 (HepG2) [µM] | Activity (Influenza A virus [9]) | further results |
| --- | --- | --- | --- | --- | --- | --- | --- | --- | --- | --- | --- | --- | --- | --- | --- | --- | --- | --- | --- | --- | --- |
| O=C1O/C(=C\Cn2cc(-c3cccc(O)c3)nn2)C(OCc2ccccc2)=C1OCc1ccccc1 | 23.3 | inactive | inactive | inactive | inactive | inactive | inactive | 14.7 | inactive | 9.36 | inactive | inactive | inactive | 74.8 | 63.6 | 8.94 | 69.8 | inactive | 61.7 | inactive | IC50 (CFPAC-1; [16]): 33.7 µM; IC50 (MCF7): 27.8 µM; Activity (Influenza B virus [10]): inactive; CC50 [11]: 11.1 µM; MCC at 72 h [12]: 100 µM; IC50 (HFF): 42.6 µM; Activity (Influenza A virus H3N2 [13]): inactive; EC50 (Human alphaherpesvirus 3 [14]): 11.6 µM |
| O=C1O/C(=C\Cn2cc(-c3cc(F)cc(F)c3)nn2)C(OCc2ccccc2)=C1OCc1ccccc1 | > 100 | inactive | inactive | inactive | inactive | inactive | inactive | > 100 | inactive | 9.36 | inactive | inactive | inactive | 17.7 | > 100 | 8.94 | > 100 | inactive | > 100 | inactive | IC50 (CFPAC-1; cfpac-1): Not Active; IC50 (MCF7): > 100 µM; Activity (Influenza B virus [10]): inactive; CC50 [11]: > 100 µM; MCC at 72 h [12]: 100 µM; IC50 (HFF): > 100 µM; Activity (Influenza A virus H3N2 [13]): inactive; EC50 (Human alphaherpesvirus 3 [14]): 14.6 µM |
| Cc1ccc(-c2cn(C/C=C3\OC(=O)C(OCc4ccccc4)=C3OCc3ccccc3)nn2)cc1 | > 100 | inactive | inactive | inactive | inactive | inactive | inactive | 27.6 | inactive | 8.94 | inactive | inactive | inactive | 7.48 | > 100 | 5.66 | > 100 | inactive | > 100 | inactive | IC50 (CFPAC-1; [16]): > 100 µM; IC50 (MCF7): > 100 µM; Activity (Influenza B virus [10]): inactive; CC50 [11]: > 100 µM; MCC at 72 h [12]: 20 µM; IC50 (HFF): > 100 µM; Activity (Influenza A virus H3N2 [13]): inactive; EC50 (Human alphaherpesvirus 3 [14]): > 4 µM |
| CC(=O)N[C@H]1[C@H]([C@H](O)[C@H](O)CO)OC(C(=O)O)=C[C@@H]1N=C(N)N [ZANAMIVIR] |  |  |  |  |  |  |  |  |  |  |  |  |  |  |  |  |  |  |  |  | MCC at 72 h [15]: > 100 µM; EC50 (Influenza B virus [1]): 0.4 µM; CC50 (MDCK): ≥ 100 µM; EC50 (Influenza A virus H3N2 [6]): 0.01 µM; EC50 (Influenza B virus [10]): 0.4 µM; EC50 (Influenza A virus H3N2 [13]): 0.4 µM |
| CC(N)C12CC3CC(CC(C3)C1)C2 (stereo not drawn) [RIMANTADINE] |  |  |  |  |  |  |  |  |  |  |  |  |  |  |  |  |  |  |  |  | MCC at 72 h [15]: > 200 µM; EC50 (Influenza B virus [1]): > 200 µM; CC50 (MDCK): > 200 µM; EC50 (Influenza A virus H3N2 [6]): 0.01 µM; EC50 (Influenza A virus [8]; [17]): > 200 µM; EC50 (Influenza A virus [9]; [17]): > 200 µM; EC50 (Influenza B virus [10]): > 200 µM; EC50 (Influenza A virus H3N2 [13]): 0.01 µM |
